Data: ChEMBL document CHEMBL1125500 (J Med Chem, 1992)

Experiments:
[1] = biological target: T1, Lanosterol 14-alpha demethylase (Rattus norvegicus, UniProt Q64654); experiment: Inhibition of lanosterol 14 alpha-demethylase cytochrome P450 51A
T1 sequence (Q64654 whole entry): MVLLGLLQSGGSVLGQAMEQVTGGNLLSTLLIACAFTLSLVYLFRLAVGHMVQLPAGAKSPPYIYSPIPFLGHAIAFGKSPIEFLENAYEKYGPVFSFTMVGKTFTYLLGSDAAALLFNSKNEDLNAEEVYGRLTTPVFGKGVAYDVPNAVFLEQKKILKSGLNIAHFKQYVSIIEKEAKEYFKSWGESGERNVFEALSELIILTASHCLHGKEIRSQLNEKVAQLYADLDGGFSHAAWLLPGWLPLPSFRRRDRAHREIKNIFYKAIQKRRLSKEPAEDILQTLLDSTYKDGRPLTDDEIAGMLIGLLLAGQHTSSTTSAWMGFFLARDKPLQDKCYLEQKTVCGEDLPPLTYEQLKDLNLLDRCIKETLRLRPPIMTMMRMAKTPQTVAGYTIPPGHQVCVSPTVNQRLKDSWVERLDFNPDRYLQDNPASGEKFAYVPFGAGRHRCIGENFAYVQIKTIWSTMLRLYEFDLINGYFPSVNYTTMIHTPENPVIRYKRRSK
Method in brief: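 Liver microsomes from cholestyramine-treated male rats. Buffer was potassium phosphate pH 7.0 with DTT, EDTA, MgCl2, 0.005% Tween-20, 20% glycerol, 5 mM glucose 6-phosphate and G6P dehydrogenase. […] Reaction was started with NADPH, run 30 min at 37 °C and stopped with TCA. Tritiated water-soluble products were separated on Bond-Elut and counted by scintillation in duplicate.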

[2] = Inhibition of lauric acid hydroxylase cytochrome P450 4A; parameters: species or system Rattus norvegicus
Method in brief: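 Microsomal protein (0.05 mg/mL) with [14C]lauric acid (10 nmol, 6 mCi/mmol), potassium phosphate pH 7.4, MgCl2, EDTA, glucose 6-phosphate, glucose-6-phosphate dehydrogenase (2 units) and NADPH, in 1 mL. Ran 10 min at 37 °C and was stopped with CH2Cl2. Products were resolved by reverse-phase HPLC on a MeCN gradient with radioflow detection.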

[3] = Inhibition of Steroid 17-alpha-hydroxylase/17,20 lyase cytochrome P450 17A1; parameters: species or system Sus scrofa
[4] = Inhibition of cytochrome P450 progesterone 16-alpha hydroxylase; type: ADME, Rattus norvegicus
[5] = biological target: Cholesterol side-chain cleavage enzyme, mitochondrial (Bos taurus) (UniProt P00189); experiment: Inhibition of cholesterol side chain cleavage cytochrome P450
Cholesterol side-chain cleavage enzyme, mitochondrial (Bos taurus), sequence (P00189 whole entry, looked up): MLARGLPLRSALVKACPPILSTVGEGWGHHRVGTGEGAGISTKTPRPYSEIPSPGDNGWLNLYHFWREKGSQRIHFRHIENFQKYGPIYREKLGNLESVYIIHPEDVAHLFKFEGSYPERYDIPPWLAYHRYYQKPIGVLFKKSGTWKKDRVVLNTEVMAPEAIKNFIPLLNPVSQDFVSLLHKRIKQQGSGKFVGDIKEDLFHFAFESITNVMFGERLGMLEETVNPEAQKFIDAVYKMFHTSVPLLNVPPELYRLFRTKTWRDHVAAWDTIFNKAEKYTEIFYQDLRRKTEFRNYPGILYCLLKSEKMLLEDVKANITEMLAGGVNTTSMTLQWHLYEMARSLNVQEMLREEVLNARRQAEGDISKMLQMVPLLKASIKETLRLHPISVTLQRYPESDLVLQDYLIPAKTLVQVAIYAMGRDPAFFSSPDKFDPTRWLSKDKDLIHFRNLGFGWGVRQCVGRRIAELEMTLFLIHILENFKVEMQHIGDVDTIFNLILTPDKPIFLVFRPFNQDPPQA

Cytochrome P450 2A2 = Cytochrome P450 2A2 (Rattus norvegicus, UniProt P15149); experiment: Inhibition of cytochrome P450 progesterone 15-alpha hydroxylase; type: ADME
Cytochrome P450 2A2, sequence (P15149 whole entry): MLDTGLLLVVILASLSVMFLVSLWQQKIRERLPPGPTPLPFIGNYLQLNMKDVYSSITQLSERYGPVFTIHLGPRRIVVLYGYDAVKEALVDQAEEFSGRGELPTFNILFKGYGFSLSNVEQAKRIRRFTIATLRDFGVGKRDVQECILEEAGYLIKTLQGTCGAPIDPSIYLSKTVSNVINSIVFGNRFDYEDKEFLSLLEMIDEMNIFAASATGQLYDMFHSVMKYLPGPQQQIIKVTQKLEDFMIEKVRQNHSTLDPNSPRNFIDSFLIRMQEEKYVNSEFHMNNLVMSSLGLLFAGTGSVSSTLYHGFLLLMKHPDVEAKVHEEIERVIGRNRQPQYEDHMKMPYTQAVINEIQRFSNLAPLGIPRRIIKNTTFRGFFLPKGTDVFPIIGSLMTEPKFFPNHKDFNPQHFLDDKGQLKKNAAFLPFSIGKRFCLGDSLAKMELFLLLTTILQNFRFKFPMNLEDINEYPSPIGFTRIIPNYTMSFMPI

## CC(=O)N1CCN(c2ccc(OC[C@H]3CO[C@@](Cn4ccnc4)(c4ccc(Cl)cc4Cl)O3)cc2)CC1
[1]
  IC50: 1600 nM
[2]
  IC50: > 100 µM
[3]
  IC50: 589 nM
[4]
  IC50: 37.9 µM
[5]
  IC50: 2.95 µM
Cytochrome P450 2A2
  IC50: 1080 nM

## CC(=O)N1CCN(c2ccc(OC[C@@H]3CO[C@](Cn4ccnc4)(c4ccc(Cl)cc4Cl)O3)cc2)CC1
[1]
  IC50: 1370 nM
[2]
  IC50: > 100 µM
[4]
  IC50: 32.3 µM
[5]
  IC50: 3.92 µM
Cytochrome P450 2A2
  IC50: 728 nM

## CC(=O)N1CCN(c2ccc(OCC3COC(Cn4ccnc4)(c4ccc(Cl)cc4Cl)O3)cc2)CC1 (stereo in doubt; 2) [KETOCONAZOLE]
[1]
  IC50: 47 nM
[3]
  IC50: 50 nM
[4]
  IC50: 83.9 µM
[5]
  IC50: 1.24 µM
Cytochrome P450 2A2
  IC50: 543 nM

## CC(=O)N1CCN(c2ccc(OCC3COC(Cn4ccnc4)(c4ccc(Cl)cc4Cl)O3)cc2)CC1 (stereo in doubt; 4) [KETOCONAZOLE]
[1]
  IC50: 119 nM
[2]
  IC50: > 100 µM
[3]
  IC50: 2380 nM
[4]
  IC50: 69.3 µM
[5]
  IC50: 5.4 µM
Cytochrome P450 2A2
  IC50: 369 nM
